Measured values reported in publication PMC9302689 (British Journal of Clinical Pharmacology, 2022).

Tested on: healthy male subjects
Experiment: Pharmaco-EEG
Assay type: in vivo, human
Details: 12-hour post-dose period
Procedure, shortened: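 Continuous EEG was recorded from 21 electrodes placed by the 10–20 system, with mastoid electrodes replacing the earlobe ones. Recordings followed IPEG guidelines, twice pre-dose and at 0.5–10 h post-dose. Power spectra for Fz-Cz and Pz-O derivations were split into bands to give total band power (μV). Values were ln-transformed, analysed by MMRM over 12 h against pooled placebo, and back-transformed.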

CN1CCC23CCCCC2C1Cc1ccc(C(N)=O)cc13 (stereo not drawn) [ALKS 7119, (9α, 13α)‐17‐methylmorphinan‐3‐carboxamide]
Theta-power Pz-Oz, LSM CFB (75 mg single oral dose): 0.12 Hz | Theta-power Pz-Oz, estimate of difference compared to placebo (75 mg single oral dose): 0.05 [−0.20, 0.28] P = .69 Hz | Alpha-power Fz-Cz, LSM CFB (100 mg single oral dose): 0.06 Hz | Alpha-power Pz-Oz, LSM CFB (100 mg single oral dose): 0.12 Hz | Alpha-power Pz-Oz, estimate of difference compared to placebo (100 mg single oral dose): 0.02 [−0.23, 0.28] P = .85 Hz | Beta-power Fz-Cz, LSM CFB (100 mg single oral dose): 0.08 Hz | Beta-power Fz-Cz, estimate of difference compared to placebo (100 mg single oral dose): −0.03 [−0.25, 0.19] P = .77 Hz | Beta-power Pz-Oz, LSM CFB (100 mg single oral dose): 0.25 Hz | Beta-power Pz-Oz, estimate of difference compared to placebo (100 mg single oral dose): 0.12 [−0.07, 0.32] P = .22 Hz | Delta-power Fz-Cz, LSM CFB (100 mg single oral dose): −0.03 Hz | Delta-power Fz-Cz, estimate of difference compared to placebo (100 mg single oral dose): −0.13 [−0.34, 0.08] P = .22 Hz | Delta-power Pz-Oz, LSM CFB (100 mg single oral dose): 0.08 Hz | Delta-power Pz-Oz, estimate of difference compared to placebo (100 mg single oral dose): 0.02 [−0.21, 0.25] P = .89 Hz | Gamma-power Fz-Cz, LSM CFB (100 mg single oral dose): 0.1 Hz | Gamma-power Fz-Cz, estimate of difference compared to placebo (100 mg single oral dose): <−0.01 [−0.20, 0.21] P = .99 Hz | Gamma-power Pz-Oz, LSM CFB (100 mg single oral dose): 0.27 Hz | Gamma-power Pz-Oz, estimate of difference compared to placebo (100 mg single oral dose): 0.06 [−0.19, 0.32] P = .63 Hz | Theta-power Fz-Cz, LSM CFB (100 mg single oral dose): 0.03 Hz | Theta-power Fz-Cz, estimate of difference compared to placebo (100 mg single oral dose): −0.04 [−0.27, 0.19] P = .72 Hz | Theta-power Pz-Oz, LSM CFB (100 mg single oral dose): 0.14 Hz | Theta-power Pz-Oz, estimate of difference compared to placebo (100 mg single oral dose): 0.08 [−0.16, 0.30] P = .56 Hz | Alpha-power Fz-Cz, LSM CFB (125 mg single oral dose): 0.05 Hz | Alpha-power Fz-Cz, estimate of difference compared to placebo (125 mg single oral dose): −0.17 [−1.24,‐.89] P = .75 Hz | Alpha-power Pz-Oz, LSM CFB (125 mg single oral dose): 0.11 Hz | Alpha-power Pz-Oz, estimate of difference compared to placebo (125 mg single oral dose): 0.01 [−0.25, 0.27] P = .93 Hz | Beta-power Fz-Cz, LSM CFB (125 mg single oral dose): 0.12 Hz | Beta-power Fz-Cz, estimate of difference compared to placebo (125 mg single oral dose): 0.01 [−0.21, 0.23] P = .93 Hz | Beta-power Pz-Oz, LSM CFB (125 mg single oral dose): 0.14 Hz | Beta-power Pz-Oz, estimate of difference compared to placebo (125 mg single oral dose): 0.02 [−0.18, 0.22] P = .87 Hz | Delta-power Fz-Cz, LSM CFB (125 mg single oral dose): 0.09 Hz | Delta-power Fz-Cz, estimate of difference compared to placebo (125 mg single oral dose): −0.01 [0.22, 0.20] P = .90 Hz | Delta-power Pz-Oz, LSM CFB (125 mg single oral dose): 0.22 Hz | Delta-power Pz-Oz, estimate of difference compared to placebo (125 mg single oral dose): 0.15 [−0.08, 0.39] P = .19 Hz | Gamma-power Fz-Cz, LSM CFB (125 mg single oral dose): 0.12 Hz | Gamma-power Fz-Cz, estimate of difference compared to placebo (125 mg single oral dose): 0.02 [−0.18, 0.22] P = .85 Hz | Gamma-power Pz-Oz, LSM CFB (125 mg single oral dose): 0.12 Hz | Gamma-power Pz-Oz, estimate of difference compared to placebo (125 mg single oral dose): −0.09 [−0.35, 0.17] P = .49 Hz | Theta-power Fz-Cz, LSM CFB (125 mg single oral dose): 0.1 Hz | Theta-power Fz-Cz, estimate of difference compared to placebo (125 mg single oral dose): 0.03 [−0.20, 0.25] P = .82 Hz | Theta-power Pz-Oz, LSM CFB (125 mg single oral dose): 0.15 Hz | Theta-power Pz-Oz, estimate of difference compared to placebo (125 mg single oral dose): 0.08 [−0.15, 0.31] P = .50 Hz | Alpha-power Fz-Cz, LSM CFB (150 mg single oral dose): 0.15 Hz | Alpha-power Pz-Oz, LSM CFB (150 mg single oral dose): −0.07 Hz | Alpha-power Pz-Oz, estimate of difference compared to placebo (150 mg single oral dose): −0.17 [−0.43, 0.09] P = .19 Hz | Beta-power Fz-Cz, LSM CFB (150 mg single oral dose): 0.11 Hz | Beta-power Fz-Cz, estimate of difference compared to placebo (150 mg single oral dose): −0.01 [−0.22, 0.22] P = .97 Hz | Beta-power Pz-Oz, LSM CFB (150 mg single oral dose): −0.07 Hz | Beta-power Pz-Oz, estimate of difference compared to placebo (150 mg single oral dose): −0.19 [−0.39, 0.01] P = .06 Hz | Delta-power Fz-Cz, LSM CFB (150 mg single oral dose): −0.08 Hz | Delta-power Fz-Cz, estimate of difference compared to placebo (150 mg single oral dose): −0.19 [−0.41, 0.03] P = .08 Hz | Delta-power Pz-Oz, LSM CFB (150 mg single oral dose): 0.02 Hz | Delta-power Pz-Oz, estimate of difference compared to placebo (150 mg single oral dose): −0.04 [−0.27, 0.19] P = .71 Hz | Gamma-power Fz-Cz, LSM CFB (150 mg single oral dose): 0.14 Hz | Gamma-power Fz-Cz, estimate of difference compared to placebo (150 mg single oral dose): 0.04 [−0.16, 0.24] P = .71 Hz | Gamma-power Pz-Oz, LSM CFB (150 mg single oral dose): 0.09 Hz | Gamma-power Pz-Oz, estimate of difference compared to placebo (150 mg single oral dose): −0.12 [−0.37, 0.14] P = .37 Hz | Theta-power Fz-Cz, LSM CFB (150 mg single oral dose): 0 Hz | Theta-power Fz-Cz, estimate of difference compared to placebo (150 mg single oral dose): −0.07 [−0.31, 0.16] P = .54 Hz | Theta-power Pz-Oz, LSM CFB (150 mg single oral dose): 0 Hz | Theta-power Pz-Oz, estimate of difference compared to placebo (150 mg single oral dose): −0.07 [−0.31, 0.16] P = .53 Hz | Alpha-power Fz-Cz, LSM CFB (175 mg single oral dose): 0.02 Hz | Alpha-power Fz-Cz, estimate of difference compared to placebo (175 mg single oral dose): −0.15 [−1.19, 0.9] P = .78 Hz | Alpha-power Pz-Oz, LSM CFB (175 mg single oral dose): −0.02 Hz | Alpha-power Pz-Oz, estimate of difference compared to placebo (175 mg single oral dose): −0.12 [−0.37, 0.14] P = .36 Hz | Beta-power Fz-Cz, LSM CFB (175 mg single oral dose): 0.08 Hz | Beta-power Fz-Cz, estimate of difference compared to placebo (175 mg single oral dose): −0.04 [−0.26, 0.18] P = .73 Hz | Beta-power Pz-Oz, LSM CFB (175 mg single oral dose): 0.01 Hz | Beta-power Pz-Oz, estimate of difference compared to placebo (175 mg single oral dose): −0.12 [−0.32, 0.08] P = .24 Hz | Delta-power Fz-Cz, LSM CFB (175 mg single oral dose): 0.09 Hz | Delta-power Fz-Cz, estimate of difference compared to placebo (175 mg single oral dose): −0.01 [−0.23, 0.20] P = .91 Hz | Delta-power Pz-Oz, LSM CFB (175 mg single oral dose): −0.07 Hz | Delta-power Pz-Oz, estimate of difference compared to placebo (175 mg single oral dose): −0.13 [−0.36, 0.11] P = .26 Hz | Gamma-power Fz-Cz, LSM CFB (175 mg single oral dose): 0.16 Hz | Gamma-power Fz-Cz, estimate of difference compared to placebo (175 mg single oral dose): 0.06 [−0.14, 0.26] P = .57 Hz | Gamma-power Pz-Oz, LSM CFB (175 mg single oral dose): 0.03 Hz | Gamma-power Pz-Oz, estimate of difference compared to placebo (175 mg single oral dose): −0.18 [−0.43, 0.08] P = .17 Hz | Theta-power Fz-Cz, LSM CFB (175 mg single oral dose): 0.08 Hz | Theta-power Pz-Oz, LSM CFB (175 mg single oral dose): −0.07 Hz | Theta-power Pz-Oz, estimate of difference compared to placebo (175 mg single oral dose): −0.14 [−0.37, 0.10] P = .25 Hz | Alpha-power Fz-Cz, LSM CFB (200 mg single oral dose): 0.01 Hz | Alpha-power Fz-Cz, estimate of difference compared to placebo (200 mg single oral dose): −0.28 [−1.39, 0.82] P = .61 Hz | Alpha-power Pz-Oz, LSM CFB (200 mg single oral dose): 0.24 Hz | Alpha-power Pz-Oz, estimate of difference compared to placebo (200 mg single oral dose): 0.14 [−0.11, 0.40] P = .27 Hz | Beta-power Fz-Cz, LSM CFB (200 mg single oral dose): 0.07 Hz | Beta-power Fz-Cz, estimate of difference compared to placebo (200 mg single oral dose): −0.05 [−0.27, 0.17] P = .67 Hz | Beta-power Pz-Oz, LSM CFB (200 mg single oral dose): 0.2 Hz | Beta-power Pz-Oz, estimate of difference compared to placebo (200 mg single oral dose): 0.07 [−0.12, 0.27] P = .46 Hz | Delta-power Fz-Cz, LSM CFB (200 mg single oral dose): 0.02 Hz | Delta-power Fz-Cz, estimate of difference compared to placebo (200 mg single oral dose): −0.08 [−0.29, 0.13] P = .45 Hz | Delta-power Pz-Oz, LSM CFB (200 mg single oral dose): 0.26 Hz | Delta-power Pz-Oz, estimate of difference compared to placebo (200 mg single oral dose): 0.20 [−0.04, 0.43] P = .10 Hz | Gamma-power Fz-Cz, LSM CFB (200 mg single oral dose): 0.21 Hz | Gamma-power Fz-Cz, estimate of difference compared to placebo (200 mg single oral dose): 0.11 [−0.09, 0.31] P = .29 Hz | Gamma-power Pz-Oz, LSM CFB (200 mg single oral dose): 0.31 Hz | Gamma-power Pz-Oz, estimate of difference compared to placebo (200 mg single oral dose): 0.11 [−0.15, 0.36] P = .40 Hz | Theta-power Fz-Cz, LSM CFB (200 mg single oral dose): 0.07 Hz | Theta-power Pz-Oz, LSM CFB (200 mg single oral dose): 0.25 Hz | Theta-power Pz-Oz, estimate of difference compared to placebo (200 mg single oral dose): 0.18 [−0.05, 0.41] P = .13 Hz
